Test results: the array DNA melting data of Ke et al. (doi:10.1101/2024.01.08.574731)

Assays:
[1] = melting temperature; fluorescence melt of hairpins on a sequencing array, two-state fit, raised by 9.35 °C to match UV melts; conditions: sodium 0.088 M
In short: (§1)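 Cy3 fluorescence of library hairpins on a sequenced MiSeq flow cell, with annealed Cy3 and quencher oligos, was imaged in 50 mM Na-HEPES pH 8.0, 25 mM NaCl in 2.5 °C steps up to 60 °C. Signals were normalised to pre-quench Cy3 and to control variants. Melting temperature and folding enthalpy came from bootstrapped two-state fits, inverse-variance combined over four replicates. Fitted temperatures were raised by 9.35 °C to match UV melts.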

[2] = folding enthalpy; higher = less favourable; fluorescence melt of hairpins on a sequencing array, two-state fit; conditions: sodium 0.088 M
In short: as §1

## GATCGGGGCACCGATC ((((((....))))))
[1]
  Tm: 65.9 °C
[2]
  folding enthalpy: -34.9 kcal/mol

## GATCGGGGCCCCGATC ((((((....))))))
[1]
  Tm: 68.6 °C
[2]
  folding enthalpy: -55 kcal/mol

## GATCGGGGCGCCGATC ((((((....))))))
[1]
  Tm: 58.4 °C
[2]
  folding enthalpy: -39 kcal/mol

## GATCGGGGCTCCGATC ((((((....))))))
[1]
  Tm: 59.4 °C
[2]
  folding enthalpy: -34.5 kcal/mol

## GATCGGGGTCCCGATC ((((((....))))))
[1]
  Tm: 61 °C
[2]
  folding enthalpy: -39.5 kcal/mol

## GATCGGGTCCCCGATC ((((((....))))))
[1]
  Tm: 61.3 °C
[2]
  folding enthalpy: -40.4 kcal/mol

## GATCGGGTTACCGATC ((((((....))))))
[1]
  Tm: 67.3 °C
[2]
  folding enthalpy: -35.8 kcal/mol

## GATCGGTAAACCGATC ((((((....))))))
[1]
  Tm: 56.2 °C
[2]
  folding enthalpy: -40.7 kcal/mol

## GATCGGTAGACCGATC ((((((....))))))
[1]
  Tm: 57 °C
[2]
  folding enthalpy: -41.1 kcal/mol

## GATCGGTCTCCCGATC ((((((....))))))
[1]
  Tm: 56.1 °C
[2]
  folding enthalpy: -41 kcal/mol

## GATCGGTGCGCCGATC ((((((....))))))
[1]
  Tm: 66.9 °C
[2]
  folding enthalpy: -36.9 kcal/mol

## GATCGGTGGCCCGATC ((((((....))))))
[1]
  Tm: 57.1 °C
[2]
  folding enthalpy: -37.6 kcal/mol

## GATCGGTGTACCGATC ((((((....))))))
[1]
  Tm: 65.8 °C
[2]
  folding enthalpy: -36.3 kcal/mol

## GATCGGTGTGCCGATC ((((((....))))))
[1]
  Tm: 64.8 °C
[2]
  folding enthalpy: -33.2 kcal/mol

## GATCGGTTCCCGATC ((((((...))))))
[1]
  Tm: 59.3 °C
[2]
  folding enthalpy: -39.3 kcal/mol

## GATCGGTTCGCCGATC ((((((....))))))
[1]
  Tm: 61.4 °C
[2]
  folding enthalpy: -45 kcal/mol

## GATCGGTTGCCGATC ((((((...))))))
[1]
  Tm: 59.1 °C
[2]
  folding enthalpy: -28.6 kcal/mol

## GATCGGTTTCCGATC ((((((...))))))
[1]
  Tm: 59 °C
[2]
  folding enthalpy: -34.7 kcal/mol

## GATCGTAAAGACGATC ((((((....))))))
[1]
  Tm: 51.1 °C
[2]
  folding enthalpy: -31.4 kcal/mol

## GATCGTAACAACGATC ((((((....))))))
[1]
  Tm: 55 °C
[2]
  folding enthalpy: -35.4 kcal/mol

## GATCGTAACCACGATC ((((((....))))))
[1]
  Tm: 54.8 °C
[2]
  folding enthalpy: -35.8 kcal/mol

## GATCGTAAGAACGATC ((((((....))))))
[1]
  Tm: 50.5 °C
[2]
  folding enthalpy: -35.1 kcal/mol

## GATCGTAAGACGATC ((((((...))))))
[1]
  Tm: 54.2 °C
[2]
  folding enthalpy: -42.3 kcal/mol

## GATCGTAATACGATC ((((((...))))))
[1]
  Tm: 53.5 °C
[2]
  folding enthalpy: -41.5 kcal/mol

## GATCGTACATACGATC ((((((....))))))
[1]
  Tm: 54.9 °C
[2]
  folding enthalpy: -41.2 kcal/mol

## GATCGTACCAACGATC ((((((....))))))
[1]
  Tm: 55.5 °C
[2]
  folding enthalpy: -36.7 kcal/mol

## GATCGTACCCACGATC ((((((....))))))
[1]
  Tm: 54.1 °C
[2]
  folding enthalpy: -40 kcal/mol

## GATCGTAGGACGATC ((((((...))))))
[1]
  Tm: 54.7 °C
[2]
  folding enthalpy: -44.2 kcal/mol

## GATCGTAGTAACGATC ((((((....))))))
[1]
  Tm: 55.7 °C
[2]
  folding enthalpy: -41.5 kcal/mol

## GATCGTATAGACGATC ((((((....))))))
[1]
  Tm: 53 °C
[2]
  folding enthalpy: -38.1 kcal/mol

## GATCGTATGGACGATC ((((((....))))))
[1]
  Tm: 56.5 °C
[2]
  folding enthalpy: -27 kcal/mol

## GATCGTATGTACGATC ((((((....))))))
[1]
  Tm: 56.8 °C
[2]
  folding enthalpy: -37.7 kcal/mol

## GATCGTATTACGATC ((((((...))))))
[1]
  Tm: 57 °C
[2]
  folding enthalpy: -36.1 kcal/mol

## GATCGTATTCACGATC ((((((....))))))
[1]
  Tm: 55.1 °C
[2]
  folding enthalpy: -34.7 kcal/mol

## GATCGTCATTACGATC ((((((....))))))
[1]
  Tm: 54.8 °C
[2]
  folding enthalpy: -38.5 kcal/mol

## GATCGTCCAGACGATC ((((((....))))))
[1]
  Tm: 59.8 °C
[2]
  folding enthalpy: -42.3 kcal/mol

## GATCGTCCGACGATC ((((((...))))))
[1]
  Tm: 53.9 °C
[2]
  folding enthalpy: -40.9 kcal/mol

## GATCGTCCTGACGATC ((((((....))))))
[1]
  Tm: 59.4 °C
[2]
  folding enthalpy: -46.3 kcal/mol

## GATCGTCGAGACGATC ((((((....))))))
[1]
  Tm: 60 °C
[2]
  folding enthalpy: -36.9 kcal/mol

## GATCGTCGCAACGATC ((((((....))))))
[1]
  Tm: 56.2 °C
[2]
  folding enthalpy: -38.1 kcal/mol

## GATCGTCGGACGATC ((((((...))))))
[1]
  Tm: 53.8 °C
[2]
  folding enthalpy: -38.9 kcal/mol

## GATCGTCGTACGATC ((((((...))))))
[1]
  Tm: 60.4 °C
[2]
  folding enthalpy: -29.3 kcal/mol

## GATCGTCGTCACGATC ((((((....))))))
[1]
  Tm: 53.5 °C
[2]
  folding enthalpy: -40.6 kcal/mol

## GATCGTCGTGACGATC ((((((....))))))
[1]
  Tm: 63.4 °C
[2]
  folding enthalpy: -50 kcal/mol

## GATCGTCTAAACGATC ((((((....))))))
[1]
  Tm: 56.1 °C
[2]
  folding enthalpy: -43 kcal/mol

## GATCGTCTACACGATC ((((((....))))))
[1]
  Tm: 53.9 °C
[2]
  folding enthalpy: -39.8 kcal/mol

## GATCGTCTGGACGATC ((((((....))))))
[1]
  Tm: 57.5 °C
[2]
  folding enthalpy: -42.6 kcal/mol

## GATCGTCTTGACGATC ((((((....))))))
[1]
  Tm: 66.3 °C
[2]
  folding enthalpy: -35.9 kcal/mol

## GATCGTGACACGATC ((((((...))))))
[1]
  Tm: 59.9 °C
[2]
  folding enthalpy: -40.4 kcal/mol

## GATCGTGAGCACGATC ((((((....))))))
[1]
  Tm: 55.9 °C
[2]
  folding enthalpy: -37.1 kcal/mol

## GATCGTGATTACGATC ((((((....))))))
[1]
  Tm: 56 °C
[2]
  folding enthalpy: -38.8 kcal/mol

## GATCGTGCGAAAGCAATC (((..(((....))))))
[1]
  Tm: 23.5 °C
[2]
  folding enthalpy: -6.96 kcal/mol

## GATCGTGCGACGATC ((((((...))))))
[1]
  Tm: 56.8 °C
[2]
  folding enthalpy: -38.4 kcal/mol

## GATCGTGCTACGATC ((((((...))))))
[1]
  Tm: 57.3 °C
[2]
  folding enthalpy: -41 kcal/mol

## GATCGTGGAAACGTGATC ((((..(....)..))))
[1]
  Tm: 37.3 °C
[2]
  folding enthalpy: -17.1 kcal/mol

## GATCGTGGATACGATC ((((((....))))))
[1]
  Tm: 60.7 °C
[2]
  folding enthalpy: -51.4 kcal/mol

## GATCGTGTCTACGATC ((((((....))))))
[1]
  Tm: 59.8 °C
[2]
  folding enthalpy: -38.3 kcal/mol

## GATCGTGTGACGATC ((((((...))))))
[1]
  Tm: 54.7 °C
[2]
  folding enthalpy: -40.1 kcal/mol

## GATCGTGTGCACGATC ((((((....))))))
[1]
  Tm: 59.9 °C
[2]
  folding enthalpy: -39.3 kcal/mol

## GATCGTTAAAACGATC ((((((....))))))
[1]
  Tm: 54.5 °C
[2]
  folding enthalpy: -35.6 kcal/mol

## GATCGTTAAACGATC ((((((...))))))
[1]
  Tm: 53.2 °C
[2]
  folding enthalpy: -34.6 kcal/mol

## GATCGTTATGACGATC ((((((....))))))
[1]
  Tm: 55.9 °C
[2]
  folding enthalpy: -38.6 kcal/mol

## GATCGTTCACACGATC ((((((....))))))
[1]
  Tm: 54.5 °C
[2]
  folding enthalpy: -40.3 kcal/mol

## GATCGTTCATACGATC ((((((....))))))
[1]
  Tm: 54.9 °C
[2]
  folding enthalpy: -46.9 kcal/mol

## GATCGTTCCCACGATC ((((((....))))))
[1]
  Tm: 53.8 °C
[2]
  folding enthalpy: -43.2 kcal/mol

## GATCGTTCGAACGATC ((((((....))))))
[1]
  Tm: 56.6 °C
[2]
  folding enthalpy: -53.9 kcal/mol

## GATCGTTCGACGATC ((((((...))))))
[1]
  Tm: 55.7 °C
[2]
  folding enthalpy: -38.2 kcal/mol

## GATCGTTGAGACGATC ((((((....))))))
[1]
  Tm: 58.1 °C
[2]
  folding enthalpy: -39.4 kcal/mol

## GATCGTTGGAACGATC ((((((....))))))
[1]
  Tm: 54.4 °C
[2]
  folding enthalpy: -42.4 kcal/mol

## GATCGTTGGTACGATC ((((((....))))))
[1]
  Tm: 55.2 °C
[2]
  folding enthalpy: -38.4 kcal/mol

## GATCGTTGTAACGATC ((((((....))))))
[1]
  Tm: 58.4 °C
[2]
  folding enthalpy: -48.8 kcal/mol

## GATCGTTTAAACGATC ((((((....))))))
[1]
  Tm: 56.1 °C
[2]
  folding enthalpy: -48.9 kcal/mol
